Measurements reported in ChEMBL document CHEMBL3414496, “Synthesis and biological evaluation of novel 2-heteroarylimino-1,3-thiazolidin-4-ones as potential anti-tumor agents” (Eur J Med Chem, 2015).
Activity calls are given as the source filed them. The calls are words filed in the database; no cut-off is given here.

How the values were obtained:
HT-29 [1] = assay: Induction of NQO1 expression in human HT-29 cells at 2.5 uM after 24 hrs by Western blotting method; format: functional
Procedure, shortened: (§1)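 Whole-cell lysates from treated HT29 cells in pH 7.5 Hepes/KOH buffer with EDTA, KCl, Igepal, DTT and protease inhibitors. 50 µg protein run on 10-15% SDS-PAGE and transferred to nitrocellulose. Probed overnight at 4°C with anti-HO-1 (1:1 000), anti-NQO1 (1:1 000) or anti-GCL (1:500), then HRP secondary for 45 min and chemiluminescence. Bands normalized to GAPDH (1:10 000), with the DMSO ratio set to 1.00. Representative of three experiments.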

HT-29 [2] = assay: Induction of NQO1 expression in human HT-29 cells at 2.5 uM after 4 hrs by Western blotting method; format: functional; procedure, shortened: as §1
HT-29 [3] = assay: Induction of GCL expression in human HT-29 cells at 2.5 uM after 4 hrs by Western blotting method; format: functional
Procedure, shortened: (§2)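 HT29 whole-cell lysates in Hepes/KOH pH 7.5 with EDTA, KCl, NP40, DTT, protease inhibitors; 50 µg protein on 10–15% SDS-PAGE, nitrocellulose, overnight 4°C primary antibody (GCL 1:500, HO-1 1:1000), HRP secondary, chemiluminescence. Bands normalized to GAPDH (1:10 000), DMSO ratio set at 1.00; representative of three independent experiments.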

HT-29 [4] = assay: Induction of GCL expression in human HT-29 cells at 2.5 uM after 2 hrs by Western blotting method; format: functional; procedure, shortened: as §2
HT-29 [5] = assay: Induction of HO1 expression in human HT-29 cells at 2.5 uM after 6 hrs by Western blotting method; format: functional; procedure, shortened: as §2
HT-29 [6] = assay: Reduction in cell viability of human HT-29 cells assessed as reduction in living cell level at 2.5 uM after 24 to 48 hrs by DCF-DA and propidium iodide staining based flow cytometry; format: functional
Procedure, shortened: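 HT29 cells treated two days after seeding, then loaded together with 50 µM DCF-DA and 25 µg/mL propidium iodide for 15 min at 37°C. Cells trypsinised, washed and resuspended in PBS; 30 000 cells per sample read by flow cytometry (FL-1, FL-3). Viable cells (PI-negative, DCF-positive) given as % of total events. Triplicates, two independent experiments.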

HT-29 [7] = assay: Induction of HO1 expression in human HT-29 cells at 2.5 uM after 4 hrs by Western blotting method; format: functional; procedure, shortened: as §2
HT-29 [8] = assay: Induction of HO1 expression in human HT-29 cells at 2.5 uM after 24 hrs by Western blotting method; format: functional; procedure, shortened: as §2
HT-29 [9] = assay: Inhibition of cell growth in human HT-29 cells assessed as mitotic index ratio in presence of 1 mM ascorbic acid (reference value: 1.08 +/- 0.04); format: functional
HT-29 [10] = assay: Induction of NQO1 expression in human HT-29 cells at 2.5 uM after 6 hrs by Western blotting method; format: functional; procedure, shortened: as §1
HT-29 [11] = assay: Growth inhibition of human HT-29 cells at 2.5 uM after 3 days by trypan blue dye exclusion assay; format: functional; settings: HT-29, 72 h, read-out: GI
Procedure, shortened: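 HT29 cells treated 48 h after seeding, dosed daily with daily medium change over three days; drug diluted in DMSO, controls 0.1% (v/v) DMSO. Cells trypsinized, mixed 1:1 with 0.04% trypan blue, live cells counted by hematimeter. Reported as mitotic index (treated/DMSO count); triplicates from two independent experiments.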

HT-29 [12] = assay: Induction of cell cycle arrest in human HT-29 cells assessed as accumulation at G0/G1 phase by propidium iodide staining based flow cytometry (reference value: 67.7 +/- 0.5%); format: functional
HT-29 [13] = assay: Reduction in cell growth of human HT-29 cells at 2.5 uM after 3 days by trypan blue dye exclusion assay; format: functional, cell-based
Procedure, shortened: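 HT29 cells treated daily from 48 h after seeding, over three days with daily medium changes, in 0.1% (v/v) DMSO vehicle. Cells trypsinised, mixed 1:1 with 0.04% trypan blue, and living cells counted by haemocytometer under microscope. Mitotic index is treated count relative to DMSO control. Triplicate determinations, two independent experiments, mean ± S.E.M.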

HT-29 [14] = assay: Induction of ROS generation in human HT-29 cells at 2.5 uM after 3 hrs by DCF-DA staining based fluorescence assay; format: functional, cell-based
Procedure, shortened: (§3)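 HT29 cells treated two days after seeding, then loaded with 50 µM DCF-DA for 15 min at 37°C. Cells trypsinized, washed and resuspended in PBS, and 30 000 cells/sample read by flow cytometry (FL-1). Expressed as % of DMSO-treated cells; […] for 1 h served as positive control. Triplicates from three independent experiments.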

HT-29 [15] = assay: Induction of NQO1 expression in human HT-29 cells at 2.5 uM after 2 hrs by Western blotting method; format: functional; procedure, shortened: as §1
HT-29 [16] = assay: Induction of cell cycle arrest in human HT-29 cells assessed as accumulation at subG1 phase by propidium iodide staining based flow cytometry (reference value: 2.3 +/- 0.1%); format: functional
HT-29 [17] = assay: Induction of GCL expression in human HT-29 cells at 2.5 uM after 6 hrs by Western blotting method; format: functional; procedure, shortened: as §2
HT-29 [18] = assay: Induction of HO1 expression in human HT-29 cells at 2.5 uM after 2 hrs by Western blotting method; format: functional; procedure, shortened: as §2
HT-29 [19] = assay: Induction of cell cycle arrest in human HT-29 cells assessed as accumulation at G2/M phase by propidium iodide staining based flow cytometry (reference value: 11.3 +/- 1%); format: functional
HT-29 [20] = assay: Induction of GCL expression in human HT-29 cells at 2.5 uM after 24 hrs by Western blotting method; format: functional; procedure, shortened: as §2
HT-29 [21] = assay: Induction of GCL expression in human HT-29 cells at 6.4 uM after 6 hrs by Western blotting method; format: functional; procedure, shortened: as §2
HT-29 [22] = assay: Induction of cell cycle arrest in human HT-29 cells assessed as accumulation at subG1 phase by propidium iodide staining based flow cytometry (reference value: 6.9 +/- 0.5%); format: functional
HT-29 [23] = assay: Induction of ROS generation in human HT-29 cells at cytotoxic IC50 level after 4 hrs by DCF-DA staining based fluorescence assay; format: functional, cell-based; procedure, shortened: as §3
HT-29 [24] = assay: Induction of cell cycle arrest in human HT-29 cells assessed as accumulation at G0/G1 phase by propidium iodide staining based flow cytometry (reference value: 46.1 +/- 0.4%); format: functional
HT-29 [25] = assay: Induction of ROS generation in human HT-29 cells at cytotoxic IC50 level after 1 hr by DCF-DA staining based fluorescence assay; format: functional, cell-based; procedure, shortened: as §3
HT-29 [26] = assay: Induction of NQO1 expression in human HT-29 cells at 3.8 uM after 2 hrs by Western blotting method; format: functional; procedure, shortened: as §1
HT-29 [27] = assay: Induction of HO1 expression in human HT-29 cells at 3.8 uM after 2 hrs by Western blotting method; format: functional; procedure, shortened: as §2
HT-29 [28] = assay: Induction of ROS generation in human HT-29 cells at cytotoxic IC50 level after 6 hrs by DCF-DA staining based fluorescence assay; format: functional, cell-based; procedure, shortened: as §3
HT-29 [29] = assay: Induction of HO1 expression in human HT-29 cells at 1.5 uM after 24 hrs by Western blotting method; format: functional; procedure, shortened: as §2
HT-29 [30] = assay: Induction of ROS generation in human HT-29 cells at cytotoxic IC50 level after 30 mins by DCF-DA staining based fluorescence assay; format: functional, cell-based; procedure, shortened: as §3
HT-29 [31] = assay: Induction of HO1 expression in human HT-29 cells at 10 uM after 2 hrs by Western blotting method; format: functional; procedure, shortened: as §2

Structure (SMILES)	fold change (FC) (HT-29 [1])	fold change (FC) (HT-29 [2])	fold change (FC) (HT-29 [3])	fold change (FC) (HT-29 [4])	fold change (FC) (HT-29 [5])	inhibition (HT-29 [6])	fold change (FC) (HT-29 [7])	fold change (FC) (HT-29 [8])	fold change (FC) (HT-29 [10])	inhibition of growth at 2.5 µM (HT-29 [11]) [%]	Activity (HT-29 [12]) [%]	inhibition (HT-29 [13])	fold change (FC) (HT-29 [15])	Activity (HT-29 [16]) [%]	fold change (FC) (HT-29 [17])	fold change (FC) (HT-29 [18])	Activity (HT-29 [19]) [%]	Activity (HT-29 [22]) [%]	Activity (HT-29 [23])	Activity (HT-29 [24]) [%]	also measured
CN(C)c1ccc(/C=C2\S/C(=N\c3nc(-c4ccc(Cl)cc4)cs3)NC2=O)cc1	0.78	0.67	0.99	0.98	1	Active	1	1	0.72	90	60.6	Active	0.93	16.2	1.2	1	18.7				Ratio (HT-29 [9]): 0.09; Activity (HT-29 [14]): Active; fold change (FC) (HT-29 [20]): 1.18
Cc1ccc(/C=C2\S/C(=N\c3csc(-c4ccc(Cl)cc4)c3)NC2=O)cc1																		21.5	Active	1.2	fold change (FC) (HT-29 [21]): 2.25
COc1ccc(/C=C2\S/C(=N\c3csc(-c4ccc(Cl)cc4)c3)NC2=O)cc1																		21.6	Active	1.2	Activity (HT-29 [25]): Active; fold change (FC) (HT-29 [26]): 1.16; fold change (FC) (HT-29 [27]): 1; Activity (HT-29 [28]): inactive
CN(C)c1ccc(/C=C2\S/C(=N\c3csc(-c4ccc(Cl)cc4)c3)NC2=O)cc1																		29	Active	1.5	fold change (FC) (HT-29 [29]): 1
COc1ccc(/C=C2\S/C(=N\c3nc(-c4ccc(Cl)cc4)cs3)NC2=O)cc1	0.85	0.85	0.87	1.06	1	Active	1	1	0.96	90	58.7	Active	1.07	20.9	0.86	1	24.1				fold change (FC) (HT-29 [20]): 0.98
COc1ccc(/C=C2\S/C(=N\c3csc(-c4ccc(Cl)cc4)c3)NC2=O)cc1OC																		20.6	Active	2.3	Activity (HT-29 [25]): Active; Activity (HT-29 [28]): inactive; Activity (HT-29 [30]): Active; fold change (FC) (HT-29 [31]): 1
